The source of these data is ChEMBL document CHEMBL1955718, “Discovery of new orally effective analgesic and anti-inflammatory hybrid furoxanyl N-acylhydrazone derivatives” (Bioorg Med Chem, 2012).

Data set [1] is described as follows: Cytotoxicity against human HT-29 cells expressing NF-kappaB-hrGFP assessed as highest non-cytotoxic dose for 100% cell survival after 24 hrs by MTT assay. The format is cell-based. To be noted: read-out: Activity. A digest of the protocol:
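HT-29 cells stably carrying pNF-κB-hrGFP, seeded at 0.5 × 10^6/mL in DMEM with 10% FBS, grown 24 h at 37 °C, 5% CO2. Compounds added in DMSO (<0.5% v/v final) at 12.5–400 µM for 24 h. Viability by MTT reduction (2 h), formazan dissolved in DMSO/glycine buffer, read at 560 nm.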
(In general: Tetrazolium assays rely on reduction of a dye to a coloured formazan, in cell work by metabolically active cells.)

Data set [2] relates to HT-29. The data set can be described thus: Inhibition of NF-kappaB activation expressed in human HT-29 cells assessed as inhibition of TNFalpha-stimulated IL8 release at 100 uM after 24 hrs by flow cytometric analysis relative to control. The format is cell-based. The method in brief: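 Reporter HT-29-NF-κB-hrGFP cells pretreated 2 h with compound (DMSO <0.5%) at the highest concentration with 100% survival, then stimulated with TNF-α (3 ng/mL final) for 18–24 h at 37 °C. IL-8 in clarified supernatant measured by flow cytometric bead assay (500 events). Expressed as % of TNF-α/DMSO control ± SD; thalidomide as reference.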
On the technique in general: A flow cytometer gives signals particle by particle.

Data set [3] can be described thus: Cytotoxicity against mouse […] cells after 48 hrs by MTT assay. Format: cell-based. The method in brief:
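J774 macrophages in DMEM (4 mM L-glutamine, 10% heat-inactivated FBS) were seeded at 1 × 10^5 cells/well and grown for 48 h at 37 °C, 5% CO2. They were then exposed to compounds at 25–400 µM for 48 h. MTT (0.1 mg/mL final) was added for 3 h, formazan was dissolved in DMSO/glycine buffer pH 10.5, and absorbance was read at 560 nm to give an IC50.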

The test system of data set [4] is HT-29. The data set is described as follows: Pro-inflammatory activity in NFkappaB-GFP transfected human HT-29 cells at 25 to 400 uM after 24 hrs by propidium iodide staining-based flow cytometric analysis. To be noted: ht-29, 24 h. The format is ADME, cell-based. The method in brief:
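Reporter HT-29-NF-κB-hrGFP cells given compound alone, without TNF-α, for 18–24 h at 37 °C after the same 2 h pre-incubation. GFP-positive live (propidium iodide-excluding) cells counted by flow cytometry; IL-8 in supernatant measured by bead-based flow cytometry.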

A further data set has as its system Rattus norvegicus. The data set is described as follows: Antiinflammatory activity in albino rat assessed as inhibition of carrageenan-induced paw edema at 100 umol/kg, po administered 1 hr before carrageenan challenge measured after 3 hrs by plethysmometric analysis relative to control. The format is functional. The method in brief: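 Albino rats of both sexes (150–200 g) were dosed orally as a suspension in 1% Tween 80 in saline, with vehicle controls. After 1 h, 0.1 mL 1% carrageenan or saline was injected subplantar. Paw volume was read by glass plethysmometer at 3 h. Edema = carrageenan-paw minus saline-paw volume; % inhibition vs vehicle; Student t-test.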
On the technique in general: In the carrageenan paw model, swelling and tenderness develop within hours.

The subject of a further data set is Glycine max. The data set can be described thus: Inhibition of soybean lipoxygenase using arachidonic acid as substrate at 50 uM. The method in brief: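 Soybean 15-lipoxygenase kit assay, arachidonic acid substrate, H2O2 as lipoxygenating agent in 0.1 M Tris-HCl pH 7.4. Single-point screen at 50 µM. IC50 found by varying concentration over 10–100 µM. Quercetin at 4 µM as positive control; duplicate means; Student t-test.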

Data set [5] concerns the target T1, Prostaglandin G/H synthase 1 (Ovis aries) (UniProt P05979).
T1 sequence (whole entry): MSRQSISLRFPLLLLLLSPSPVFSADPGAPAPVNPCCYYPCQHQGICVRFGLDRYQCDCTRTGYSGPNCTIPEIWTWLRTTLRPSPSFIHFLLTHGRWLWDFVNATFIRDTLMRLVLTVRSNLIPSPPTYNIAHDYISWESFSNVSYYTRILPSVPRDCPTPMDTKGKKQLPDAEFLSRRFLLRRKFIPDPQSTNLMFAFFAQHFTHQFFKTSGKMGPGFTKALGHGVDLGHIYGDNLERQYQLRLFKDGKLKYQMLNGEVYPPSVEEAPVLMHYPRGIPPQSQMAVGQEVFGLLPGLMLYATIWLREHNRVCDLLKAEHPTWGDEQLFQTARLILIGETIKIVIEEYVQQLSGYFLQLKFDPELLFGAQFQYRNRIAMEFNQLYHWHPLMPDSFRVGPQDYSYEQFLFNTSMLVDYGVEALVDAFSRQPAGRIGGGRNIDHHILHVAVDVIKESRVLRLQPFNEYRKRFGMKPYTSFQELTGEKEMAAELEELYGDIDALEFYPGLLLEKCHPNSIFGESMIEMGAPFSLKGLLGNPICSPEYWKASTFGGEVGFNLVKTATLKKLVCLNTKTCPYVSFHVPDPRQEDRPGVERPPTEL
The data set can be described thus: Inhibition of ovine COX-1 at 10 uM. A digest of the protocol: (§1)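 Isolated ovine COX-1 and human recombinant COX-2 tested by ELISA-based inhibitor screening kit with compound at 10 and 50 µM. Positive control indomethacin at 0.1 µM (COX-1) or 6 µM (COX-2). Mean of duplicates; Student t-test.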

The target of data set [6] is T1, Prostaglandin G/H synthase 1 (Ovis aries). The data set is described as follows: Inhibition of ovine COX-1 at 50 uM. A digest of the protocol: as §1
Data set [7] has as its target T2, Prostaglandin G/H synthase 2 (Homo sapiens) (UniProt P35354).
T2 sequence (whole entry): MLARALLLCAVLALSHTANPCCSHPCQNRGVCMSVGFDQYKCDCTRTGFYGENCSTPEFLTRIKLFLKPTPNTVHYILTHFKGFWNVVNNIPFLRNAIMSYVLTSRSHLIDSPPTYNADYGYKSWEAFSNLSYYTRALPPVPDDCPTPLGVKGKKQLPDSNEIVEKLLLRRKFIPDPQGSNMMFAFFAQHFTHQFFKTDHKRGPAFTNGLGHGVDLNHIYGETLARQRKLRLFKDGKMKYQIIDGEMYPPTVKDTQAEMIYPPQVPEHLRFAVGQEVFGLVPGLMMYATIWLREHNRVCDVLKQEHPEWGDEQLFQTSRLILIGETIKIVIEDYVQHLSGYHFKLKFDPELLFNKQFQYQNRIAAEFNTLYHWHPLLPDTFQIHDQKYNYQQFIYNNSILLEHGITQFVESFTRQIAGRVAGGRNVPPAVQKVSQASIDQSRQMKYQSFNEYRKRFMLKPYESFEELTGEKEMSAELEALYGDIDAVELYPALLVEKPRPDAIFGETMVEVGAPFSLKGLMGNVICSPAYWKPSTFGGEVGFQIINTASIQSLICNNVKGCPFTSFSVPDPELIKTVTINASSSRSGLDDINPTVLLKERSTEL
The data set is described as follows: Inhibition of human recombinant COX-2 at 10 uM. The method in brief:
as §1

For data set [8], the target named is T2, Prostaglandin G/H synthase 2 (Homo sapiens). The data set can be described thus: Inhibition of human recombinant COX-2 at 50 uM. The method in brief:
as §1

A short description of data set [9]: Induction of NO release in 0.1 M Tris-HCl and 0.1 mM DTPA at pH 8.3 measured for 20 mins in presence of cysteine. The format is physicochemical. To be noted: buffer, pH 8.3, 20 min. The method in brief:
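Electrochemical NO detection with an ISO-NOP sensor. Compounds in DMSO added to 0.1 M Tris-HCl, 0.1 mM DTPA at pH 7.4 or 8.3. Cysteine (300 or 100 µM) added and NO recorded for 20 min at 25 or 37 °C; compound:Cys ratio 1:1 at 25 °C, with 3:1 and 37 °C runs also made.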

Molecules are shown by their SMILES.

Regarding `O=C(N/N=C/c1c(-c2ccccc2)no[n+]1[O-])c1ccc2c(c1)OCO2`, the MNTC at 24 h in [1] turned out to be 100 µM. Also, the inhibition in the data set on HT-29 [2] was determined as 4%; in the data set on Glycine max, 0%; in data set [5], 27%; in [6] it was 28.5%; in [7], 13.1%; in data set [8], 11.9%. Also, half-maximal inhibition in [3] (IC50) required 191 µM. Further, the Activity entry is “Non-toxic” in the data set on HT-29 [4] and 0.39 nM/min in [9]. In addition, in the data set with Rattus norvegicus, the inhibition in vivo at 100 µmol/kg was 0%.
On to `Cc1[nH]cnc1C(=O)N/N=C/c1ccc2no[n+]([O-])c2c1`, for which the MNTC at 24 h in data set [1] stood at 50 µM. For the same compound, half-maximal inhibition in data set [3] (IC50) was put at 38 µM. Also, the figures for the Activity result (in the data set with HT-29 [4]; in data set [9]) were “Non-toxic” and 0 nM/min, respectively. In addition, the inhibition in vivo at 100 µmol/kg with Rattus norvegicus turned out to be 31%. Further, the inhibition is 0% in the data set with Glycine max; 25.9% in [5]; 22.3% in data set [6]; 19.6% in data set [7]; 6.4% in [8].
For `Cc1c(C(=O)N/N=C/c2ccc(N(C)C)cc2)no[n+]1[O-]`, the MNTC at 24 h in [1] was determined as 100 µM. Further, the inhibition in the data set on HT-29 [2] amounted to 98%; in the data set with Glycine max it was 0%; in data set [5] it was 22.5%; in data set [6], 25.3%; in data set [7], 17.8%; in data set [8], 22%. It took 129 µM to reach half-maximal inhibition in data set [3] (IC50). Further, the Activity entry in the data set on HT-29 [4] was “Non-toxic”. Besides, the inhibition in vivo at 100 µmol/kg with Rattus norvegicus is 19%.

One may read the inhibition as the percentage by which the read-out fell short of the control. Usually IC50 stands for the concentration at which inhibition is half-maximal. As a reminder, the inhibition in vivo is the share of the control response that was lost under treatment.
